PDI turbidity: inhibitors of human PDI, primary screen, biochemical, turbidity, single point, plate reader; PDI insulin aggregation turbidity, A650, 90 min; inhibition, % at 10 µM; AID 588391, 2011; actives 0.052% (n = 350,000);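 active = mean inhibition across replicates of 30% or more, whatever share of single replicates reach that level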
FN deposit inh: inhibitors of fibronectin matrix deposition, primary screen, AH1F cells, Alexa488-fibronectin fluorescence, plate reader | AH1F fibroblasts, overnight | inhibition, % at 12.6 µM | actives 0.086% (n = 350,000) | AID 743247, 2014;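 active = mean inhibition across replicates of 30% or more, regardless of how many single replicates reach that level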
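Schedule: 1 h cell adhesion before compound, then overnight fibronectin incubation; test system: AH1F fibroblast monolayer depositing Alexa488-labelled fibronectin into matrix; quantity: 10000 AH1F cells per well; probe or stimulus: fluorescent fibronectin at 24 nM final; signal: fluorescence, ex 485 nm, em 525 nm; evaluation: percent inhibition as loss of matrix-bound fibronectin fluorescence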
ERp5 block: inhibitors of ERp5-driven insulin aggregation, primary screen, biochemical, turbidity, absorbance 650 nm, single point; inhibition, % at 9.99 µM; 90 min; Protein disulfide-isomerase A6 (Homo sapiens), Q15084; actives 0.05% (n = 350,000);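 active = mean replicate inhibition above about 25%, with every replicate also reaching it, limit read from the data, passing the limit was not always enough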
Target sequence (Q15084 whole entry, looked up): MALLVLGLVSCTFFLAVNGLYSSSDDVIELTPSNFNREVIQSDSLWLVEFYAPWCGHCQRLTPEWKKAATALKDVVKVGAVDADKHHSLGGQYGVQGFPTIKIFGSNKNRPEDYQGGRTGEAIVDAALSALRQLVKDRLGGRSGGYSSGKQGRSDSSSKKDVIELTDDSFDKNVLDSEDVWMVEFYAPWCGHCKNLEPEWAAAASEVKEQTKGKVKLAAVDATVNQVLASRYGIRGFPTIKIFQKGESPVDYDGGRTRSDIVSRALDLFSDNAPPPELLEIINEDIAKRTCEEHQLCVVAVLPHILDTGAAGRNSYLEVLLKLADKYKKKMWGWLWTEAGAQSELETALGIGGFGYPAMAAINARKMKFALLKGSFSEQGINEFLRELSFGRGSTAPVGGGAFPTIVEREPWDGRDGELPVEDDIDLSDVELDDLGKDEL
Env fusion inh: inhibitors of HIV-1 Env-driven cell-cell fusion, primary screen, HeLa-JRFL effector, CEM21 target cells, luciferase. AID 651610, 2012. inhibition, % at 12.3 µM. actives 1.1% (n = 360,000);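 active = mean replicate inhibition score of at least 50 and every replicate individually at or above 50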
GSIS activator: GLuc luminescence reporter in INS-1E cells, primary screen for activators of glucose-dependent secretion of insulin | INS-1E GLuc reporter insulin secretion, 2-3 h | activation, % at 16.6 µM | actives 0.61% (n = 370,000) | AID 743287, 2014;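 active = lowest replicate activation of at least 40%, so every replicate reaches that level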
Each line names hits and unclear results; the compound was inactive in the other large screens; [ ] = another dose, or the depositor's remark. The list is not random: actives were taken first. Their share in the collection is about 1.4%.

COC(=O)C1=C(C)N(Cc2ccc(C(F)(F)F)cc2)C(=NCc2ccccc2)NC1c1ccc(Cl)cc1 (stereo not given)	GSIS activator 726.0 (no result: PDI turbidity)
COc1ccc(S(=O)(=O)N(C)C[C@H]2OCCCC[C@H](C)Oc3ccc(NC(=O)CCC(F)(F)F)cc3C(=O)N([C@H](C)CO)C[C@@H]2C)cc1	none (no result: PDI turbidity, FN deposit inh)
CC(=O)c1ccc(OC2(C)CCN(Cc3cccn3-c3nccs3)C2)cc1 (stereo not given)	none
CC(=O)Cc1nsc(NC(=O)c2ccc(-c3cccc(Cl)c3)o2)n1	GSIS activator 42.4
Cc1cccc(COC[C@H](CC(C)C)N2CCN(C(=O)c3ccc(C(C)(C)C)cc3)CCC2=O)c1	none (no result: PDI turbidity, FN deposit inh)
Cn1cc(C(=O)NCC(=O)Nc2ccccc2Br)cn1	GSIS activator 41.1 (no result: Env fusion inh)
Cn1c(SCc2nc(-c3ccc(Cl)cc3)no2)nnc1-c1cccs1	Env fusion inh 83.4
O=C(C[C@H]1CC[C@@H]2[C@H](COC[C@H](O)CN2C(=O)Nc2ccc(Cl)cc2)O1)NC1Cc2ccccc2C1	none (no result: PDI turbidity, ERp5 block, Env fusion inh)
COc1cccc(C2C(=O)N(C3CCCCC3)CC(=O)N2Cc2ccc(F)cc2)c1 (stereo not given)	none (no result: FN deposit inh, Env fusion inh)
S=c1[nH]nc(C2CCCCC2)n1/N=C/c1ccncc1	Env fusion inh 55.7
Cc1cc(Nc2cccc(Br)c2)c2ccccc2n1	Env fusion inh 66
COc1ccc2c3c([nH]c2c1)[C@@H](CO)N(C(=O)C1CCC1)CC31CN(S(C)(=O)=O)C1	none (no result: PDI turbidity, FN deposit inh, Env fusion inh)
N#C/C(=C\c1c(N(Cc2ccccc2)Cc2ccccc2)nc2ccccn2c1=O)C(N)=O	Env fusion inh 58 (no result: ERp5 block)
Cc1cc(Nc2cccc(C(F)(F)F)c2)cc(=O)n1-c1cccc(C(F)(F)F)c1	Env fusion inh 67 (no result: PDI turbidity)
Cc1cccc(COCC(CC(C)C)N2CCN(C(=O)c3ccc(C(F)(F)F)cc3)CCC2=O)c1 (stereo not given)	Env fusion inh 82.9
O=C1[C@H](Cc2ccccc2)NCC=CC[C@@H](c2ccc(Cl)cc2)N1Cc1ccc(Cl)cc1	none
O=[N+]([O-])c1ccc(/C=N/n2c(C3CCCCC3)n[nH]c2=S)cc1	none (no result: FN deposit inh, ERp5 block, GSIS activator)
CNC[C@H]1Oc2ccc(NS(C)(=O)=O)cc2CC(=O)N(C)C[C@H]1C	none (no result: PDI turbidity, ERp5 block, Env fusion inh)
Oc1ccccc1C(Nc1nccs1)c1ccc2cccnc2c1O (stereo not given)	Env fusion inh 59.9
C[C@H]1CN([C@@H](C)CO)C(=O)c2cc(C#CCN(C)C)cnc2O[C@H]1CN(C)Cc1ccc(C(=O)O)cc1	none (no result: PDI turbidity, FN deposit inh)
COc1cccc(NC(=O)c2nc(S(C)(=O)=O)ncc2Cl)c1	GSIS activator 54.4
O=C(Cc1cccs1)N(Cc1cccs1)C1(C(=O)NC2CCCC2)CCCCC1	Env fusion inh inconclusive (no result: ERp5 block, GSIS activator)
CN(CCCNC(=O)c1cc2c(=O)[nH]c3ccccc3c2n1C)Cc1ccccc1	Env fusion inh 59.1
CC(C)(C)OC(=O)NCCCCCc1cn(CC(=O)NCCCCCCCCCCC(=O)N2CCN(C(=O)OC(C)(C)C)CC2)nn1	Env fusion inh 57.0 (no result: GSIS activator)
COc1ccc([C@@H]2[C@@H]3C(=O)N(C(C)(C)C)C(=O)[C@@H]3[C@]3(C)C(=O)N(c4cccc(Cl)c4)C(=O)N23)cc1	Env fusion inh 61 (no result: ERp5 block)
CCOc1ccccc1NC(=O)c1nc(S(=O)(=O)Cc2ccccc2)ncc1Cl	none
COc1ccc(C2=Nn3c(nnc3-c3ccccc3C(F)(F)F)SC2)cc1OC1CCOC1 (stereo not given)	GSIS activator 74.9
Cc1cc(N/N=C/c2ccc(O)cc2O)nc(-n2nc(C)cc2C)n1	Env fusion inh 56 (no result: ERp5 block)
Cc1ccc(N2C(=O)N3[C@H](c4ccc(Br)cc4)[C@@H]4C(=O)N(C(C)(C)C)C(=O)[C@@H]4[C@]3(C)C2=O)cc1	none
CC1(Oc2ccc3ccccc3c2)CCN(Cc2cccn2-c2nccs2)C1 (stereo not given)	Env fusion inh 70.2
CCC(=O)Nc1ccc2c(c1)OC[C@@H](C)N(Cc1cccc(F)c1)C[C@H](C)[C@@H](OC)CN(C)C2=O	none (no result: PDI turbidity)
C=C(C)C1Cc2c(C)nn(-c3cccc4cccnc34)c2C1 (stereo not given)	GSIS activator 51
CC(NC(=O)c1cc(S(=O)(=O)N(C)C)ccc1N1CCCC1)C1CC2CCC1C2 (stereo not given)	Env fusion inh 72
O=C(CN1C(=O)NC2(CCCCC2)C1=O)Nc1cc(C(F)(F)F)ccc1N1CCCCC1	none
O=C(c1ccc2c(c1)OCO2)N(Cc1cccs1)C1(C(=O)NC2CCCCC2)CCCCC1	Env fusion inh 103.3 (no result: ERp5 block)
COc1ccc(CN/C(C)=C(/C#N)C(N)=O)cc1OC	GSIS activator 64.7 (no result: ERp5 block)
Cc1ccc(S(=O)(=O)N(C)C[C@H]2OCCCC[C@@H](C)Oc3ccc(NC(=O)Nc4cccc5ccccc45)cc3C(=O)N([C@@H](C)CO)C[C@H]2C)cc1	none (no result: PDI turbidity)
O=C(Nc1ccc(Cl)cc1)Nc1cccc(C(=O)O)c1	Env fusion inh 71.3
O=[N+]([O-])c1ccc(/C=N/n2c(-c3cccnc3)n[nH]c2=S)cc1	none (no result: ERp5 block)
CN(Cc1ccccc1)C(=O)c1ccccc1C(=O)OCC(=O)N(Cc1ccccc1)C(C)(C)C	none
O=C(C1CCOCC1)N1CC(=O)N2[C@H](C1)[C@H](c1ccc(C#CC3CC3)cc1)[C@@H]2CO	none (no result: PDI turbidity, Env fusion inh)
CC(=O)c1cccc(-c2ccc3c(c2)C(C)(Cc2ccccc2F)C(=O)N3)c1 (stereo not given)	none (no result: FN deposit inh)
CC[C@@]12C(=O)N(c3cccc(Br)c3)C(=O)N1[C@H](c1ccc(F)cc1)[C@@H]1C(=O)N(C3CCCCC3)C(=O)[C@@H]12	Env fusion inh 93.1
COc1ccc(Br)cc1S(=O)(=O)NNC(=O)c1c(C)nc2ccccn12	none
N#Cc1sc2nc(N3CCCCC3)c3c(c2c1N)CCCC3	GSIS activator 141.4 (no result: FN deposit inh, ERp5 block, Env fusion inh)
FC(F)(F)CN1C[C@@H]2C(c3ccc(Br)cc3)[C@H](C1)N2CC(F)(F)F (stereo not given in full)	none (no result: PDI turbidity, ERp5 block, Env fusion inh)
NC(=O)c1ccsc1NC(=O)COC(=O)CNC(=O)c1ccc(Cl)cc1	GSIS activator 49.9
O=[N+]([O-])c1ccc(C2CCCC/C2=N/OCc2ccc(F)cc2)c([N+](=O)[O-])c1 (stereo not given)	Env fusion inh 65 (no result: FN deposit inh, ERp5 block, GSIS activator)
COc1ccccc1NC(=O)c1nc(S(=O)(=O)Cc2ccccc2)ncc1Cl	FN deposit inh 42.1
COc1ccc(NC(=S)Nc2cccc3cnccc23)cc1	none (no result: FN deposit inh, ERp5 block)
CN(C)c1ccc(/C=N/NC(=O)Cn2nnc3ccccc32)cc1	none (no result: ERp5 block)
CN1C(=O)/C(=C/c2ccc3c(c2)OCO3)N=C1c1ccccc1	GSIS activator 40 (no result: ERp5 block)
Cc1nc(Nc2nc(CSc3nc4ccccc4[nH]3)cc(=O)[nH]2)nc2ccccc12	Env fusion inh 161 (no result: FN deposit inh, ERp5 block)
C[C@H](CO)N1C[C@H](C)[C@@H](CN(C)Cc2ccc(C(F)(F)F)cc2)Oc2ccc(NS(=O)(=O)c3ccc(Cl)cc3)cc2CC1=O	Env fusion inh 69.0[16.7 µM] (no result: PDI turbidity)
C=CCN([C@H](C(=O)OC)C(C)C)S(=O)(=O)CCNCc1ccccc1	Env fusion inh 62
Cc1ccc(S(=O)(=O)N2CCCCCC2)cc1C(=O)NCc1ccccn1	none
CCNC(=O)C[C@H]1CC[C@@H]2[C@H](COc3ccc(NC(=O)c4cccc(C(F)(F)F)c4)cc3C(=O)N2C)O1	none (no result: PDI turbidity, ERp5 block)
C/C=C/c1ccc(OCCOCCNCc2ccccc2)c(OC)c1	Env fusion inh 89
CC1=N/C(=C\c2ccc(OC(C)C)cc2)C(=O)N1c1ccc(C(=O)O)cc1	none
O=[N+]([O-])c1ccc(-c2nc(C(Cl)Cl)c3ccccc3n2)cc1	Env fusion inh 74

Bioassay records as filed in PubChem BioAssay.
